Laboratory results from paper PMC7655718 (The Journal of antibiotics, 2020).
≈ marks a conversion by molar mass, not a printed value. Where two headings read alike, the source gives them in different places.

Key:
[1] = tested on: S. aureus BAA-2312 (Sa12); assay: MIC, microdilution with resazurin; assay type: cell-based; details: Staphylococcus aureus, BAA2312, read-out: MIC Sa12
Outline: (§1)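 Compounds dissolved in DMSO at 2 mg/mL. Overnight blood-agar colonies were suspended in PBS to 0.5 McFarland, then diluted in Mueller Hinton broth to about 1x10^6 cfu/mL with resazurin (1:1000 of 0.1% w/v stock). Twofold DMSO dilutions were added 1:40, giving 50 to 0.4 μg/mL at 2.5% DMSO. Incubation was 35 °C for 16-20 h. Blue/non-turbid wells counted as inhibited, pink/turbid as grown.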

[2] = tested on: A. baumannii ATCC 747 (Ab47); assay: MIC, microdilution with resazurin; assay type: cell-based, Acinetobacter baumannii; details: Acinetobacter baumannii, ATCC747, read-out: MIC Ab47
Outline: as §1

[3] = tested on: tested Gram-positive bacterial strains; assay: MIC, text summary over tested Gram-positive strains; assay type: cell-based
[4] = tested on: A. baumannii ATCC 19606 (type strain, Ab06); assay: MIC and MBC; assay type: cell-based, Acinetobacter baumannii; details: Acinetobacter baumannii
Outline: as §1

[5] = tested on: B. subtilis ATCC 6623 (Bs); assay: MIC, microdilution with resazurin; assay type: cell-based, Bacillus subtilis; details: Bacillus subtilis, ATCC6623, read-out: MIC Bs
[6] = tested on: S. aureus ATCC 25923 (Sa23); assay: MIC, microdilution with resazurin; assay type: cell-based; details: Staphylococcus aureus, ATCC25923, read-out: MIC Sa23
Outline: as §1

[7] = tested on: S. epidermidis 700296 (Se); assay: MIC, microdilution with resazurin; assay type: cell-based; details: Staphylococcus epidermidis, read-out: MIC Se
Outline: as §1

[8] = tested on: S. aureus ATCC 33591 (Sa91); assay: MIC, microdilution with resazurin; assay type: cell-based; details: Staphylococcus aureus, ATCC33591, read-out: MIC Sa91
Outline: as §1

[9] = tested on: S. aureus ATCC 700699 (Sa99); assay: MIC, microdilution with resazurin; assay type: cell-based; details: Staphylococcus aureus, ATCC700699, read-out: MIC Sa99
Outline: as §1

[10] = tested on: S. aureus ATCC 33592 (Sa92); assay: MIC, microdilution with resazurin; assay type: cell-based; details: Staphylococcus aureus, ATCC33592, read-out: MIC Sa92
Outline: as §1

[11] = tested on: S. aureus ATCC 25923 biofilm formation; assay: Biofilm inhibition assay; assay type: cell-based, Staphylococcus aureus; details: 2xMIC, MIC and 0.5xMIC concentrations, 24 hours
Outline: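 Blood-agar culture was suspended in PBS (0.5 McFarland), then diluted 1:100 in yeast extract casamino acid broth (about 1x10^6 cfu/mL). Compound at 2xMIC, MIC and 0.5xMIC was added before biofilm formation, in triplicate, with broth-only and bacteria+DMSO controls. Incubation was 35 °C for 24 h. Wells were PBS-washed, dried, stained with 0.1% crystal violet, solubilised in 33% acetic acid and read at 620 nm. % inhibition = [1−(ODcompound−ODbroth)/(ODdmso−ODbroth)]×100, from mean and SD.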

[12] = tested on: A. baumannii ATCC 19606; assay: Time kill assay; assay type: cell-based, Acinetobacter baumannii; details: 4xMIC
Outline: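 Growth curves by optical density set the log phase. Log-phase bacteria (about 2 h shaking in Mueller Hinton broth II) were diluted in warm broth to about 3x10^6 cfu/mL. They were exposed to compound at 4xMIC (other multiples where indicated), in triplicate, at 35 °C. Colistin (A. baumannii) or vancomycin (S. aureus) and DMSO were included. Samples at 0, 2, 4, 6, 8, 10, 12 and 24 h were counted by drop plate on blood agar (18-24 h, 35 °C). Log cfu/mL was plotted against time.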

[13] = tested on: human embryonic kidney cell line (HEK293); assay: Toxicity against HEK293 cell line; assay type: cell-based

| SMILES | MIC [1] [µg/mL] | MIC [2] [µg/mL] | MIC ([3]; Staphylococcus aureus, read-out: MIC value against S. aureus strains) [µg/mL] | MIC ([4]; ATCC19606, read-out: MIC Ab06) [µg/mL] | MIC [5] [µg/mL] | MIC [6] [µg/mL] | MIC [7] [µg/mL] | MIC [8] [µg/mL] | MIC [9] [µg/mL] | MIC [10] [µg/mL] | MIC ([3]; read-out: MIC value as low as) [µg/mL] | inhibition of biofilm formation [11] | antimicrobial activity against the tested strains [3] | MBC ([4]; ATCC19606) [µg/mL] | MIC ([4]; ATCC19606) [µg/mL] | time kill effect ([12]; 24 hours at 35 °C) | increase in log10 cfu/mL of the bacterial population ([12]; through 24 hours) [fold] | toxicity for HEK293 [13] |
| --- | --- | --- | --- | --- | --- | --- | --- | --- | --- | --- | --- | --- | --- | --- | --- | --- | --- | --- |
| O=C(O)c1ccc(-n2cc(/C=N/Nc3ccccc3)c(-c3ccc4ccccc4c3)n2)cc1 [Compound 6] | 25 (≈ 57.8 µM) | > 50 | 25 (≈ 57.8 µM) | > 50 | 25 (≈ 57.8 µM) | 25 (≈ 57.8 µM) | 25 (≈ 57.8 µM) | > 25 | 12.5 (≈ 28.9 µM) | 12.5 (≈ 28.9 µM) |  |  |  |  |  |  |  |  |
| CN(/N=C/c1cn(-c2ccc(C(=O)O)cc2)nc1-c1ccc2ccccc2c1)c1ccccc1 [Compound 7] | > 50 | > 50 |  | > 50 | > 50 | > 50 | > 50 | > 50 | 1.56 (≈ 3.49 µM) | 1.56 (≈ 3.49 µM) |  |  |  |  |  |  |  |  |
| O=C(O)c1ccc(-n2cc(/C=N/N(c3ccccc3)c3ccccc3)c(-c3ccc4ccccc4c3)n2)cc1 [Compound 8] | 3.12 (≈ 6.14 µM) | > 50 |  | > 50 | 12.5 (≈ 24.6 µM) | 1.56 (≈ 3.07 µM) | 1.56 (≈ 3.07 µM) | 3.12 (≈ 6.14 µM) | 1.56 (≈ 3.07 µM) | 1.56 (≈ 3.07 µM) | ≥ 1.56 | very effective |  |  |  |  |  |  |
| O=C(O)c1ccc(-n2cc(/C=N/N(Cc3ccccc3)c3ccccc3)c(-c3ccc4ccccc4c3)n2)cc1 [Compound 9] | 3.12 (≈ 5.98 µM) | > 50 |  | > 50 | 25 (≈ 47.8 µM) | 3.12 (≈ 5.98 µM) | 3.12 (≈ 5.98 µM) | 1.56 (≈ 2.99 µM) | 1.56 (≈ 2.99 µM) | 1.56 (≈ 2.99 µM) | ≥ 1.56 |  |  |  |  |  |  |  |
| Cc1ccc(N/N=C/c2cn(-c3ccc(C(=O)O)cc3)nc2-c2ccc3ccccc3c2)cc1 [Compound 11] | 25 (≈ 56 µM) | > 50 |  | > 50 | 25 (≈ 56 µM) | 25 (≈ 56 µM) | 25 (≈ 56 µM) | 25 (≈ 56 µM) | 6.25 (≈ 14 µM) | 12.5 (≈ 28 µM) |  |  | reduced the potency drastically |  |  |  |  |  |
| CCc1ccccc1N/N=C/c1cn(-c2ccc(C(=O)O)cc2)nc1-c1ccc2ccccc2c1 [Compound 12] | 25 (≈ 54.3 µM) | > 50 |  | > 50 | 25 (≈ 54.3 µM) | 25 (≈ 54.3 µM) | > 25 | 25 (≈ 54.3 µM) | 12.5 (≈ 27.1 µM) | 12.5 (≈ 27.1 µM) |  |  | reduced the potency drastically |  |  |  |  |  |
| COc1ccc(N/N=C/c2cn(-c3ccc(C(=O)O)cc3)nc2-c2ccc3ccccc3c2)cc1 [Compound 13] | > 25 | > 50 |  | > 50 | > 25 | > 25 | > 25 | 25 (≈ 54.1 µM) | 12.5 (≈ 27 µM) | 25 (≈ 54.1 µM) |  |  | reduced the potency drastically |  |  |  |  |  |
| O=C(O)c1ccc(-n2cc(/C=N/Nc3ccc(Cl)cc3)c(-c3ccc4ccccc4c3)n2)cc1 [Compound 16] | 6.25 (≈ 13.4 µM) | 6.25 (≈ 13.4 µM) |  | 3.12 (≈ 6.69 µM) | 12.5 (≈ 26.8 µM) | 6.25 (≈ 13.4 µM) | 6.25 (≈ 13.4 µM) | 12.5 (≈ 26.8 µM) | 1.56 (≈ 3.34 µM) | 3.12 (≈ 6.69 µM) |  |  |  | 50 (≈ 107 µM) | 3.12 (≈ 6.69 µM) | bacteriostatic effect | ≤ 2 |  |
| O=C(O)c1ccc(-n2cc(/C=N/Nc3c(F)c(F)c(F)c(F)c3F)c(-c3ccc4ccccc4c3)n2)cc1 [Compound 24] | > 50 | > 50 |  | > 50 | 1.56 (≈ 2.99 µM) | 3.12 (≈ 5.98 µM) | > 50 | > 50 | 0.78 (≈ 1.49 µM) | 0.78 (≈ 1.49 µM) | ≥ 0.78 |  |  |  |  |  |  | selective toxicity for bacterial cells |
| N#Cc1ccc(N/N=C/c2cn(-c3ccc(C(=O)O)cc3)nc2-c2ccc3ccccc3c2)cc1 [Compound 26] | > 50 | > 50 |  | > 50 | > 50 | > 50 | > 50 | > 50 | > 50 | > 50 |  |  | eliminated the activity |  |  |  |  |  |
| O=C(O)c1ccc(-n2cc(/C=N/Nc3ccc([N+](=O)[O-])cc3)c(-c3ccc4ccccc4c3)n2)cc1 [Compound 27] | > 50 | > 50 |  | > 50 | > 50 | > 50 | > 50 | > 50 | > 50 | > 50 |  |  | eliminated the activity |  |  |  |  |  |
| O=C(O)c1ccc(N/N=C/c2cn(-c3ccc(C(=O)O)cc3)nc2-c2ccc3ccccc3c2)cc1 [Compound 28] | > 50 | > 50 |  | > 50 | > 50 | > 50 | > 50 | > 50 | > 50 | > 50 |  |  | eliminated the activity |  |  |  |  |  |
| CN(C)/N=C/c1cn(-c2ccc(C(=O)O)cc2)nc1-c1ccc2ccccc2c1 [Compound 29] | > 50 | > 50 |  | > 50 | > 25 | > 25 | > 25 | > 50 | 25 (≈ 65 µM) | > 25 |  |  | did not show any activity |  |  |  |  |  |
| O=C(O)c1ccc(-n2cc(/C=N/N3CCCCC3)c(-c3ccc4ccccc4c3)n2)cc1 [Compound 30] | > 50 | > 50 |  | > 50 | 25 (≈ 58.9 µM) | > 25 | > 25 | > 25 | 25 (≈ 58.9 µM) | 25 (≈ 58.9 µM) |  |  | failed to show any remarkable antimicrobial activity |  |  |  |  |  |
| CN1CCN(/N=C/c2cn(-c3ccc(C(=O)O)cc3)nc2-c2ccc3ccccc3c2)CC1 [Compound 31] | > 50 | > 50 |  | > 50 | > 50 | > 50 | > 50 | > 50 | > 50 | > 50 |  |  | failed to show any remarkable antimicrobial activity |  |  |  |  |  |
| O=C(O)c1ccc(-n2cc(/C=N/n3cnnc3)c(-c3ccc4ccccc4c3)n2)cc1 [Compound 32] | > 50 | > 50 |  | > 50 | > 50 | > 50 | > 50 | > 50 | > 50 | > 50 |  |  | failed to show any remarkable antimicrobial activity |  |  |  |  |  |
| O=C(O)c1ccc(-n2cc(/C=N/NC3=NCCN3)c(-c3ccc4ccccc4c3)n2)cc1 [Compound 33] | > 50 | > 50 |  | > 50 | > 50 | > 50 | > 50 | > 50 | > 50 | > 50 |  |  | failed to show any remarkable antimicrobial activity |  |  |  |  |  |
| COC(=O)N/N=C/c1cn(-c2ccc(C(=O)O)cc2)nc1-c1ccc2ccccc2c1 [Compound 34] | > 50 | > 50 |  | > 50 | > 50 | > 50 | > 50 | > 50 | > 50 | > 50 |  |  | failed to show any remarkable antimicrobial activity |  |  |  |  |  |
